Casp6 inh = human caspase-6 inhibitors, primary screen, biochemical, VEID-R110 fluorescence, single point, set 2. P55212. purified caspase-6, Z-VEID-R110 cleavage fluorescence. inhibition, % at 12.5 µM. 350,000 compounds, 0.53% hits;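 active = mean inhibition across replicates at least about 35%, with every replicate also reaching that limit, limit read from the data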;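 note: 0% = median of neutral control wells and 100% = no fluorescence left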
Target sequence (P55212 24-179 limits assumed): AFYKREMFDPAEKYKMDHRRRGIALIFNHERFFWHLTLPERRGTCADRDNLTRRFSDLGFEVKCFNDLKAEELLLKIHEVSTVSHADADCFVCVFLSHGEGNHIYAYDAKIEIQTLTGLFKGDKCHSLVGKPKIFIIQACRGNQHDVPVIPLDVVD
Target sequence (P55212 194-293 limits assumed): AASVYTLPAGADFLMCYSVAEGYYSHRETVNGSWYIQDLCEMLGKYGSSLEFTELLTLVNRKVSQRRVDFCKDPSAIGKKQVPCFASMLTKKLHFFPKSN
Scp-1 inhibitor = Scp-1 phosphatase inhibitors, primary screen, biochemical, colorimetric, uHTS; Recombinant Scp1, phosphopeptide, malachite green phosphate absorbance; inhibition, % at 20 µM; 340,000 compounds, 0.88% hits; AID 493091, 2011;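 active = inhibition above about 50% at 20 µM, limit read from the data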;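 note: plate controls were DMSO wells with enzyme for no effect and wells lacking enzyme for full effect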
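System: SCP-1 catalytic domain; Reagent: Phospho 17-mer peptide substrate; Doses: one concentration, 20 µM, with 1.0% DMSO; Incubation: 45 min room-temperature reaction, 5 min colour, 30 min stabiliser; Signal: Phosphate-binding colour reagent, absorbance read at 630 nm.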
DNMT1 block = human DNMT1 methyltransferase inhibitors, primary screen, biochemical, molecular beacon, fluorescence, HinP1I cleavage, uHTS. DNA (cytosine-5)-methyltransferase 1 (Homo sapiens), P26358. inhibition (reported as % activation of signal), % at 10 µM. 360,000 compounds, 0.83% hits. AID 588458, 2011; in the data active = inhibition above about 50%
LMPTP inh = LMPTP phosphatase inhibitors, primary screen, biochemical, fluorescence intensity, uHTS. recombinant LMPTP-A, OMFP fluorogenic substrate. inhibition, % at 20 µM. 360,000 compounds, 0.22% hits;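 active = compounds that cut the enzyme signal by at least half of the control window in the single-dose screen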;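 note: plate controls were DMSO wells with enzyme plus substrate for no effect and substrate without enzyme for full effect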
Target sequence (P24666 whole entry, looked up): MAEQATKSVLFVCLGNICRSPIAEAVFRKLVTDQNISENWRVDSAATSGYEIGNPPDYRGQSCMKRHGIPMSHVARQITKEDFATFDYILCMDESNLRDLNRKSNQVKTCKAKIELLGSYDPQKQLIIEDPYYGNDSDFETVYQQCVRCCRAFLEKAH
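Test system: LMPTP-A, protein tyrosine phosphatase of low molecular weight; Input: 0.625 nM enzyme; Incubation: 50 min dark incubation at room temperature; Signal: endpoint fluorescence intensity from OMFP dephosphorylation; Read-out basis: % inhibition versus control wells.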
STEP inh = STEP phosphatase inhibitors, primary screen, biochemical, fluorescence intensity, uHTS | Tyrosine-protein phosphatase non-receptor type 5 (Homo sapiens), P54829 | inhibition, % at 20 µM | recombinant STEP, OMFP fluorogenic substrate | 360,000 compounds, 0.25% hits;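 active = inhibition at 20 µM, scaled per plate between control wells, above about 37%, limit read from the data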;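 note: 0% = DMSO with enzyme and substrate and 100% = substrate only without enzyme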
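Also added – OMFP at 25 µM · Test system – STEP tyrosine phosphatase · Technique – FITC-channel fluorescence of OMFP product · Schedule – 20 min at room temperature, dark · Evaluation – control-normalized % inhibition with plate pattern correction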
SUMO1-SIM PPI = modulators of SUMO1 protein-protein interactions, primary screen, biochemical, uHTS; Small ubiquitin-related modifier 1 (Homo sapiens), P63165; SUMO1 binding to a labelled peptide, TR-FRET, 1 h; inhibition, % at 20 µM; 360,000 compounds, 0.33% hits; AID 602429, 2012; in the data active = inhibition above about 37%
Target sequence (P63165 whole entry, looked up): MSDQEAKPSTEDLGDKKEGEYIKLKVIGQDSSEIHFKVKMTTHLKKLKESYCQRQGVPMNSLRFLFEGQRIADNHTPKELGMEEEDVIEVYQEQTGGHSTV
An asterisk follows results filed as active; . = no result given; + = active, no number. This is a sample that favours compounds with a hit; in the whole collection about 1.7% have one here.

SMILES	Casp6 inh	Scp-1 inhibitor	DNMT1 block	LMPTP inh	STEP inh	SUMO1-SIM PPI
CN(C)CC(=O)Nc1ccc2c(c1)[C@H]1C[C@@H](CC(=O)NC3CCCC3)O[C@@H](CO)[C@H]1O2	-2.1	.	.	.	.	.
O=C(NCC1COc2ccccc2O1)c1ccc(F)c(S(=O)(=O)N2CCOCC2)c1 (stereo unspecified)	52.0*	-5.7	0.9	-0.3	-0.1	-2.0
CC(=O)c1c(C)[nH]c(C(=O)OCC(=O)c2ccc3c(c2)NC(=O)CO3)c1C	-4.1	-8.6	-3.2	2.3	-0.6	64.8*
CCOc1ccccc1-c1c2cc(O)c(=O)cc-2oc2cc(O)c(O)cc12	.	33.3	+	65.8*	-310.1	-18.6
COC(=O)c1c(C)oc2c1cc(NS(=O)(=O)c1ccc(C(=O)O)cc1)c1ccccc12	42.0*	-16.1	-35.4	2.3	0.4	37.0
O=Cc1ccc(Oc2nc(Cl)ncc2F)cc1	42.0*	21.4	11.2	8.6	28.3	0.8
Cc1ccc(SCC(=O)c2ccc(CC(=O)O)s2)cc1	64.5*	9.7	8.5	8.4	4.3	-4.3
COc1cccc(C(=O)Nc2ccc(N(C)C)cc2)c1OC	.	-6.1	-1.3	1.7	0.6	-4.5
Nc1cccc(Nc2ccccc2)c1	0.3	0.2	-0.8	-0.1	0.3	-2.9
CCOC(=O)N1CCN(C(=O)Cc2ccccc2[N+](=O)[O-])CC1	35.1*	-1.2	-2.9	-2.8	-2.4	-7.1
CCOc1ccc(OCC(=O)Nc2ccc(N3CCCCC3)cc2)cc1	.	-6.7	5.3	2.0	2.0	3.7
CCC(C)Nc1nc(-c2ccc3c(c2)NC(=O)CO3)cs1 (stereo unspecified)	.	6.8	-5.7	48.3*	-2.3	-0.3
CCN(CC)CCCNc1ccc2ncn3c4ccc(O)cc4c(=O)c1c23	29.7	2.2	133.4*	22.9	-39.8	-10.6
CCN1CCC2(CC1)N=C(c1ccc(F)cc1)C(=S)N2C(=O)c1ccc(C(C)(C)C)cc1	0.6	6.2	4.3	-1.2	55.6*	16.5
O=[N+]([O-])c1ccc(O)c2ncccc12	63.5*	-11.7	-18.8	12.3	3.8	-13.2
CCCCc1c(C)nc2cc(-c3ccco3)[nH]n2c1=O	0.0	4.0	-4.0	-0.2	1.4	6.6
C[C@H]1CN([C@@H](C)CO)C(=O)Cc2cc(NS(C)(=O)=O)ccc2O[C@@H]1CN(C)S(=O)(=O)c1ccc(F)cc1	-0.4	.	.	.	.	.
CCC[C@@H](CN1CCC[C@H]1CN1C(N)=NC[C@H]1CC(C)C)N1C[C@@H](Cc2ccccc2)N(CCc2ccc(Cl)c(Cl)c2)C1=N	36.0*	18.3	0.1	17.6	6.3	-68.6
O=C(Nc1ccc2c(c1)[C@H]1C[C@H](CC(=O)N3CCCCC3)O[C@H](CO)[C@H]1O2)Nc1ccccc1F	2.0	.	.	.	.	.
Nc1ccc(OC(=O)Nc2ccc(O)cc2)cc1	60.8*	-15.6	-2.2	4.2	-1.0	-3.5
Cc1ccc(Cn2c(C(C)Nc3nc(-c4ccc(Cl)cc4)cs3)nc3cc(C(=O)NCCCO)ccc32)cc1 (stereo unspecified)	11.4	-4.4	-34.9	1.4	-3.1	3.0
CCCCN(C)C1=CC2=CC(=C(C#N)C#N)CCC2CC1 (stereo unspecified)	2.1	-5.0	+	2.6	-271.3	18.6
CSCCC(NS(=O)(=O)c1ccccc1F)C(=O)NCC(C)(C)N1CCOCC1 (stereo unspecified)	54.4*	7.3	-1.9	-0.8	3.1	1.1
C1CCCCCC2(CCCCC1)OCC(CN1CCOCC1)O2 (stereo unspecified)	.	-4.2	0.7	0.1	-0.4	6.1
CC(C)(C)N1C(=O)Cc2c1nc(N)c1c(N)nc(N3CCCCC3CO)c(C#N)c21 (stereo unspecified)	.	9.4	6.2	28.0	11.6	50.1*
SMILES	Casp6 inh	Scp-1 inhibitor	DNMT1 block	LMPTP inh	STEP inh	SUMO1-SIM PPI
NC(=O)CC(NC(=O)Cc1cccc2ccccc12)c1ccc(NC2CCCCCC2)c([N+](=O)[O-])c1 (stereo unspecified)	0.5	-5.0	41.1	1.7	-2.3	-4.7
COc1cc(NC(=O)Nc2cccc3cccnc23)cc(OC)c1OC	3.6	-5.1	0.5	1.6	-2.0	-4.8
CN(C)CC(=O)N1[C@H](C#N)[C@@H](c2ccc(-c3cccc(C(=O)N(C)C)c3)cc2)[C@H]1CO	0.6	.	.	.	.	.
O=C1/C(=C\c2cc(Br)cc(Br)c2O)SC(=S)N1Cc1ccccc1	.	7.4	64.5*	10.4	10.1	18.1
COc1ccc(-c2noc(CCC(=O)N3CCN(c4cccc(OC)c4)CC3)n2)cc1	-0.6	1.3	2.8	-0.2	0.6	4.4
CCCn1nnnc1NCc1ccccc1OCc1cccs1	-1.0	-12.2	3.3	1.2	0.6	2.7
COc1ccc(CNC(=O)C(OC(=O)c2cccs2)C(C)C)cc1 (stereo unspecified)	-4.5	-2.3	1.6	-0.4	1.7	1.5
O=C(Nc1ccc(Cl)cc1)c1csc(COCCO)n1	-0.4	.	-2.9	-0.6	-3.7	-2.3
COc1ccc(CSc2nnc(C)s2)cc1F	2.9	-9.1	-2.7	-0.2	-6.1	0.2
CCOc1ccc(Nc2nc(Cc3nnc(SCC(=O)NCC4CCCO4)n3C)cs2)cc1 (stereo unspecified)	36.8*	-7.7	-5.5	-0.5	2.9	-2.4
CC(C)C[C@@H]1NC(=O)[C@@H]2CSCCS(=O)(=O)N2C1=O	0.7	.	.	.	.	.
Cc1c(C(=O)O)cccc1-c1ccc(/C=C2\SC(=O)NC2=O)o1	2.3	12.0	2.7	-3.6	5.9	16.4
O=C(Nc1ccccc1F)c1coc(=O)c(Br)c1	74.0*	6.2	10.2	-1.3	2.5	-11.3

Bioassay records from PubChem.
